Measurements from ChEMBL document CHEMBL4270630.

Legend:
Influenza A virus [1] = assay: Antiviral activity against Influenza A virus A/PR/8/34(H1N1) infected in MDCK cells assessed as reduction in virus-induced cytopathic effect after 3 days by microscopic method; format: functional, organism-based, A/Puerto Rico/8/1934(H1N1); settings: Influenza A virus, A/Puerto Rico/8/1934(H1N1), MDCK, 72 h
In short: (§1)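 Semi-confluent MDCK cells were infected at an MOI of 0.0004 PFU/cell in Ultra-MDCK infection medium with 2 μg/mL TPCK-trypsin, together with compounds. After 3 days at 35 °C, CPE was scored by microscopy and confirmed by MTS formazan viability. EC50 is the concentration giving 50% inhibition of virus-induced CPE. Values are means of two to five independent tests.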

Influenza A virus [2] = assay: Antiviral activity against Influenza A virus A/PR/8/34(H1N1) infected in MDCK cells after 3 days by MTS assay; format: functional, organism-based, A/Puerto Rico/8/1934(H1N1); settings: Influenza A virus, A/Puerto Rico/8/1934(H1N1), MDCK, 72 h; in short: as §1
Influenza A virus [3] = assay: Antiviral activity against Influenza A virus A/Virginia/ATCC3/2009(H1N1pdm) infected in MDCK cells assessed as reduction in virus-induced cytopathic effect after 3 days by microscopic method; format: functional, organism-based, Influenza A virus (A/Virginia/03/2009(H1N1)); settings: 72 h; in short: as §1
Influenza A virus [4] = assay: Antiviral activity against Influenza A virus A/Virginia/ATCC3/2009(H1N1pdm) infected in MDCK cells after 3 days by MTS assay; format: functional, organism-based, Influenza A virus (A/Virginia/03/2009(H1N1)); settings: 72 h; in short: as §1
H3N2 subtype [5] = assay: Antiviral activity against Influenza A virus A/HK/7/87(H3N2) infected in MDCK cells assessed as reduction in virus-induced cytopathic effect after 3 days by microscopic method; format: functional, organism-based; settings: A/Hong Kong/7/1987(H3N2), 72 h; in short: as §1
H3N2 subtype [6] = assay: Antiviral activity against Influenza A virus A/HK/7/87(H3N2) infected in MDCK cells after 3 days by MTS assay; format: functional, organism-based; settings: A/Hong Kong/7/1987(H3N2), 72 h; in short: as §1
Influenza B virus [7] = assay: Antiviral activity against Influenza B virus B/Ned/537/05 infected in MDCK cells assessed as reduction in virus-induced cytopathic effect after 3 days by microscopic method; format: functional, organism-based; settings: B/Ned/537/05, MDCK, 72 h
In short: (§2)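 Semi-confluent MDCK cells were infected at an MOI of 0.0004 PFU/cell in Ultra-MDCK infection medium with 2 μg/mL TPCK-trypsin, together with compounds. After 3 days at 35 °C, CPE was scored by microscopy and confirmed by MTS formazan viability. Values are means of two to five independent tests.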

Influenza B virus [8] = assay: Antiviral activity against Influenza B virus B/Ned/537/05 infected in MDCK cells after 3 days by MTS assay; format: functional, organism-based; settings: B/Ned/537/05, MDCK, 72 h; in short: as §2
MDCK = assay: (§3) Cytotoxicity against MDCK cells assessed as reduction in cell viability after 3 days by MTS assay; format: cell-based, Canis lupus familiaris; settings: dog, mdck, 72 h
[9] = Cytotoxicity against MDCK cells assessed as alteration in cell morphology after 3 days by microscopic method; format: cell-based, Canis lupus familiaris; settings: dog
In short: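 Mock-infected MDCK cells were treated with compounds in parallel with the antiviral assay, 3 days at 35 °C. MCC is the concentration causing minimal change in cell morphology by microscopy. CC50 is the 50% cytotoxic concentration by MTS formazan viability assay.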

Human coronavirus 229E [10] = assay: Antiviral activity against Human coronavirus 229E infected in HEL299 cells assessed as reduction in virus induced cytopathic effect after 5 days by microscopic method; format: functional, organism-based; settings: HEL 299, 120 h
In short: (§4)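 Confluent HEL 299 cells in medium with 2% FCS were exposed to HCoV-229E (100 CCID50/well) together with compounds and held for 5 days at 35 °C. EC50 (CPE reduction) and MCC (minimal morphology change) were determined by microscopy. SI is MCC/EC50.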

[11] = Cytotoxicity against HEL299 cells assessed as changes in cell morphology after 5 days by microscopic method; format: cell-based, HEL 299; settings: human; in short: as §4
Human coronavirus 229E [12] = assay: Antiviral activity against Human coronavirus 229E infected in human A549 cells assessed as reduction in virus RNA level after 3 days by qRT-PCR method; format: functional; settings: A549, 72 h
In short: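 Confluent A549 cells were infected with HCoV-229E in 2% FCS medium with compounds present. The inoculum was removed at 1 h and compounds were kept on at 35 °C. Supernatants were harvested at day 3, lysed at 75 °C for 10 min, and viral genome copies counted by one-step qRT-PCR.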

[13] = Cytotoxicity against human A549 cells assessed as changes in cell morphology after 3 days by microscopic method; format: cell-based
In short: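 Mock-infected A549 cells were incubated with compounds for 3 days. MCC is the concentration causing minimal change in cell morphology by microscopy.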

[14] = Selectivity index, ratio of MCC for HEL299 cells to EC50 for Human coronavirus 229E infected in HEL299 cells; format: toxicity, cell-based; settings: read-out: Selectivity Index; in short: as §4
Influenza B virus [15] = assay: Antiviral activity against Influenza B virus B/HK/05/72 infected in MDCK cells assessed as reduction in virus-induced cytopathic effect after 3 days by microscopic method; format: functional, organism-based; settings: B/Hong Kong/05/1972, MDCK, 72 h; in short: as §1
Influenza B virus [16] = assay: Antiviral activity against Influenza B virus B/HK/05/72 infected in MDCK cells after 3 days by MTS assay; format: functional, organism-based; settings: B/Hong Kong/05/1972, MDCK, 72 h; in short: as §1
[17] = as §3; format: cell-based, Canis lupus familiaris; settings: dog, MDCK cells
Influenza A virus [18] = assay: Antiviral activity against Influenza A virus A/PR/8/34(H1N1) GFP-fused pseudotyped lentiviral particle expressing H1-HA/N1-NA infected in MDCK cells assessed as inhibition of pseudoparticle entry at 2 uM after 3 days by flow cytometry relative to control; format: functional; settings: A/Puerto Rico/8/1934(H1N1), 72 h
In short: (§5)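 MDCK cells were seeded at 7500/well and one day later were exposed to compounds plus GFP lentiviral pseudoparticles bearing A/PR/8/34 H1-HA and N1-NA, with HA0 activated by trypsin. After 3 days the cells were trypsinized, fixed in paraformaldehyde and analysed for GFP by flow cytometry. Entry inhibition was taken as the reduction in GFP signal. Data are the mean ± SEM of four independent experiments.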

[19] = Selectivity index, ratio of MCC for MDCK cells to EC50 for Influenza A virus A/PR/8/34(H1N1) infected in MDCK cells assessed as reduction in virus-induced cytopathic effect by microscopic method; format: toxicity, cell-based; settings: dog, read-out: Selectivity Index
In short: (§6)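 Selectivity index is MCC divided by EC50. MCC comes from microscopy of mock-infected MDCK cells. EC50 comes from microscopic scoring of virus-induced CPE in MDCK cells infected at an MOI of 0.0004 PFU/cell with TPCK-trypsin. Both readings were taken after 3 days at 35 °C.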

[20] = Selectivity index, ratio of MCC for MDCK cells to EC50 for Influenza A virus A/Virginia/ATCC3/2009(H1N1pdm) infected in MDCK cells assessed as reduction in virus-induced cytopathic effect by microscopic method; format: toxicity, cell-based; settings: dog, read-out: Selectivity Index; in short: as §6
[21] = Selectivity index, ratio of MCC for MDCK cells to EC50 for Influenza A virus A/HK/7/87(H3N2) infected in MDCK cells assessed as reduction in virus-induced cytopathic effect by microscopic method; format: toxicity, cell-based; settings: dog, read-out: Selectivity Index; in short: as §6
[22] = Selectivity index, ratio of MCC for MDCK cells to EC50 for Influenza B virus B/Ned/537/05 infected in MDCK cells assessed as reduction in virus-induced cytopathic effect by microscopic method; format: toxicity, cell-based; settings: dog, read-out: Selectivity Index; in short: as §6
[23] = Selectivity index, ratio of MCC for MDCK cells to EC50 for Influenza B virus B/HK/05/72 infected in MDCK cells assessed as reduction in virus-induced cytopathic effect by microscopic method; format: toxicity, cell-based; settings: dog, read-out: Selectivity Index; in short: as §6
Influenza A virus [24] = assay: Antiviral activity against Influenza A virus A/PR/8/34(H1N1) GFP-fused pseudotyped lentiviral particle expressing H1-HA/N1-NA infected in MDCK cells assessed as inhibition of pseudoparticle entry at 10 uM after 3 days by flow cytometry relative to control; format: functional; settings: A/Puerto Rico/8/1934(H1N1), 72 h; in short: as §5

Compound | EC50 (Influenza A virus [1]) | EC50 (Influenza A virus [2]) | EC50 (Influenza A virus [3]) | EC50 (Influenza A virus [4]) | EC50 (H3N2 subtype [5]) | EC50 (H3N2 subtype [6]) | EC50 (Influenza B virus [7]) | EC50 (Influenza B virus [8]) | CC50 (MDCK) | MCC at 72 h [9] | EC50 (Human coronavirus 229E [10]) | MCC at 120 h [11] | EC90 (Human coronavirus 229E [12]) | EC99 (Human coronavirus 229E [12]) | MCC at 72 h [13] | selectivity ratio [14] | inhibition at 2 µM (Influenza A virus [18]) | also measured
CC(=O)N[C@H]1[C@H](O[C@@H]2c3ccc(c(Cl)c3)Oc3cc4cc(c3O)Oc3ccc(cc3Cl)C[C@H]3NC(=O)[C@H](NS(=O)(=O)c5ccc(C)cc5)c5ccc(O)c(c5)Oc5cc(O)cc(c5)[C@H](NC3=O)C(=O)N[C@H]4C(O)N[C@H]3C(=O)N[C@H]2C(=O)N[C@@H](C(=O)O)c2cc(O)cc(O)c2-c2cc3ccc2O)O[C@H](CO)[C@@H](O)[C@@H]1O (stereo partly drawn) | 9 µM | 11 µM | 30 µM | 32 µM | 41 µM | 19 µM | 11 µM | 12 µM | > 100 µM | 100 µM | 5.2 µM | ≥ 100 µM | 4.9 µM | 10 µM | > 50 µM | 19 | – | –
CCCCCCCCO[C@@H]1[C@@H](OCCCCCCCC)[C@@H](OC)O[C@H](COCCOCCOCCOCCOCc2cn([C@H]3C(=O)N[C@@H]4Cc5ccc(c(Cl)c5)Oc5cc6cc(c5O)Oc5ccc(cc5Cl)[C@@H](O[C@@H]5O[C@H](CO)[C@@H](O)[C@H](O)[C@H]5NC(C)=O)[C@H]5NC(=O)[C@H](NC(O)[C@@H]6NC(=O)[C@@H](NC4=O)c4cc(O)cc(c4)Oc4cc3ccc4O)c3ccc(O)c(c3)-c3c(O)cc(O)cc3[C@H](C(=O)O)NC5=O)nn2)[C@H]1OCc1ccc(OC)cc1 (stereo partly drawn) | 0.8 µM | 1.2 µM | 1.4 µM | < 0.8 µM | 1.8 µM | 1.2 µM | – | – | – | 20 µM | – | – | – | – | – | – | 54% | EC50 (Influenza B virus [15]): > 100 µM; EC50 (Influenza B virus [16]): > 100 µM; CC50 at 72 h [17]: 11 µM
CCCCCCCCCCCCS(=O)(=O)N[C@H]1C(=O)N[C@@H]2Cc3ccc(c(Cl)c3)Oc3cc4cc(c3O)Oc3ccc(cc3Cl)[C@@H](O[C@@H]3O[C@H](CO)[C@@H](O)[C@H](O)[C@H]3NC(C)=O)[C@H]3NC(=O)[C@H](NC(O)[C@@H]4NC(=O)[C@@H](NC2=O)c2cc(O)cc(c2)Oc2cc1ccc2O)c1ccc(O)c(c1)-c1c(O)cc(O)cc1[C@H](C(=O)O)NC3=O (stereo partly drawn) | 0.4 µM | 0.8 µM | > 100 µM | 1.6 µM | < 0.8 µM | < 0.8 µM | < 0.8 µM | < 0.8 µM | 4.5 µM | 4 µM | 1.8 µM | 20 µM | 2.8 µM | 4.7 µM | 50 µM | 13 | – | –
CCCCSC1=C(SCCCC)C(=O)N(CCOCCOCCOCCOCc2cn(C3C(=O)N[C@@H]4Cc5ccc(c(Cl)c5)Oc5cc6cc(c5O)Oc5ccc(cc5Cl)[C@@H](O[C@@H]5O[C@H](CO)[C@@H](O)[C@H](O)[C@H]5NC(C)=O)[C@H]5NC(=O)[C@H](NC(O)[C@@H]6NC(=O)[C@@H](NC4=O)c4cc(O)cc(c4)Oc4cc3ccc4O)c3ccc(O)c(c3)-c3c(O)cc(O)cc3[C@H](C(=O)O)NC5=O)nn2)C1=O (stereo partly drawn) | 4.8 µM | 5.8 µM | 9.5 µM | 8.6 µM | 5.3 µM | 6 µM | 5.5 µM | 4.9 µM | > 100 µM | 100 µM | 8.9 µM | ≥ 100 µM | 8.6 µM | 29 µM | > 50 µM | – | – | selectivity ratio [19]: 16; selectivity ratio [20]: 16; selectivity ratio [21]: 16; selectivity ratio [22]: 16; selectivity ratio [23]: 16
CCCCCCCCCCOCc1cn(CCOCCOCCOCCOCc2cn([C@H]3C(=O)N[C@@H]4Cc5ccc(c(Cl)c5)Oc5cc6cc(c5O)Oc5ccc(cc5Cl)[C@@H](O[C@@H]5O[C@H](CO)[C@@H](O)[C@H](O)[C@H]5NC(C)=O)[C@H]5NC(=O)[C@H](NC(O)[C@@H]6NC(=O)[C@@H](NC4=O)c4cc(O)cc(c4)Oc4cc3ccc4O)c3ccc(O)c(c3)-c3c(O)cc(O)cc3[C@H](C(=O)O)NC5=O)nn2)nn1 (stereo partly drawn) | 1.6 µM | 1.5 µM | 1.8 µM | 1.8 µM | 1.6 µM | 1.3 µM | > 100 µM | < 0.8 µM | ≥ 82 µM | ≥ 20 µM | – | – | – | – | – | – | 56% | inhibition at 10 µM (Influenza A virus [24]): 92%
CCCCCCS(=O)(=O)N[C@H]1C(=O)N[C@@H]2Cc3ccc(c(Cl)c3)Oc3cc4cc(c3O)Oc3ccc(cc3Cl)[C@@H](O[C@@H]3O[C@H](CO)[C@@H](O)[C@H](O)[C@H]3NC(C)=O)[C@H]3NC(=O)[C@H](NC(O)[C@@H]4NC(=O)[C@@H](NC2=O)c2cc(O)cc(c2)Oc2cc1ccc2O)c1ccc(O)c(c1)-c1c(O)cc(O)cc1[C@H](C(=O)O)NC3=O (stereo partly drawn) | 8.6 µM | 9.6 µM | 8.9 µM | 9.1 µM | 8.3 µM | 8.9 µM | 8.9 µM | 10.3 µM | 54 µM | 100 µM | 1.5 µM | 20 µM | – | – | – | 11 | – | –
